What was measured:
Phosphodiesterase 3 = Phosphodiesterase 3 (Homo sapiens, UniProt Q14432+Q13370); assay: Inhibition of dual cGMP-inhibited phosphodiesterase 3 (PDE3) was determined in homogenates from human platelets.
Outline: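 Enzyme source: homogenates of human platelets. Values as pIC50 (−log IC50), mean of two independent determinations each run in triplicate.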

Phosphodiesterase 4 = Phosphodiesterase 4 (Homo sapiens, UniProt P27815+Q08499+Q07343+Q08493); assay: inhibition of cAMP-specific phosphodiesterase 4 (PDE4) was determined in cytosol from human neutrophils; assay type: protein assay
Outline: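 Enzyme source: cytosol of human neutrophils. Values as pIC50 (−log IC50), mean of two independent determinations each run in triplicate.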

Mus musculus [1] = assay: Inhibition of arachidonic acid (AA)-induced mouse ear edema after pretreatment with compound (1 h before AA) at a drug concentration of 30 umol/kg po.; assay type: functional
Outline: (§1)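 Mice dosed orally at 30 µmol/kg, 1 h before arachidonic acid applied to ear; edema read 1 h after AA (2 h post-dose). Percent inhibition of edema formation calculated versus provoked untreated controls; maximal attainable inhibition in model 80%.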

Mus musculus [2] = assay: In vivo inhibition of arachidonic acid induced mouse ear edema 1 hr after pretreatment with 30 umol/kg peroral dose; assay type: functional; conditions: po; outline: as §1

| SMILES | Log IC50 (Phosphodiesterase 3) | Log IC50 (Phosphodiesterase 4) | inhibition in vivo at 30 µmol/kg (Mus musculus [1]) [%] | inhibition in vivo at 30 µmol/kg (Mus musculus [2]) [%] |
| --- | --- | --- | --- | --- |
| COc1ccc(C2=NN(CCCCC(=O)Nc3ccc(-c4ccc(O)nn4)cc3)C(=O)C3CC=CCC23)cc1OC (stereo not drawn) | -6.1 | -8.2 | 27 | – |
| COc1ccc(C2=NN(CC(=O)Nc3ccc(C4=NNC(=O)CC4C)cc3)C(=O)C3CC=CCC23)cc1OC (stereo not drawn) | -6.7 | -8.4 | 13 | – |
| COc1ccc(C2=NN(CCCCOc3ccc(C4=NNC(=O)CC4C)cc3)C(=O)C3CC=CCC23)cc1OC (stereo not drawn) | -7.1 | -8.7 | 32 | – |
| COc1ccc(C2=NN(CCCCC(=O)Nc3ccc(C4=NNC(=O)CC4C)cc3)C(=O)C3CC=CCC23)cc1OC (stereo not drawn) | -7 | -8.2 | 26 | – |
| CC1CC(=O)NN=C1c1ccc(-n2cnc3c2CCCC3)cc1 (stereo not drawn) [TETRAHYDROBENXIMIDAZOLE] | -6.3 | – | – | – |
| CC1CC(=O)NN=C1c1ccc2c(c1)C(C)(C)C(=O)N2 (stereo not drawn) | -7.9 | – | – | – |
| COc1cc(-c2ccc(=O)[nH]n2)ccc1OC(F)F [ZARDAVERINE] | – | – | 22 | – |
| CCOc1ccc(C2=NN(CCCCOc3ccc(C4=NNC(=O)CC4C)cc3)C(=O)C3CC=CCC23)cc1OCC (stereo not drawn) | -6.7 | -8.6 | 46 | – |
| CC1(C)C(=O)Nc2ccc(-c3ccc(O)nn3)cc21 | -6.9 | – | – | – |
| COc1ccc(C2=NN(CC(=O)Nc3ccc(-c4ccc(O)nn4)cc3)C(=O)C3CC=CCC23)cc1OC (stereo not drawn) | -5.9 | -8.1 | 31 | – |
| COc1ccc(C2=NN(CC(=O)Nc3cccc(C4=NNC(=O)CC4C)c3)C(=O)C3CC=CCC23)cc1OC (stereo not drawn) | -5.8 | -8.4 | – | – |
| COc1ccc(C2=NN(CCCCOc3ccc(C4=NNC(=O)CC4C)cc3)C(=O)C3CC=CCC23)cc1Cl (stereo not drawn) | -7.5 | -7.8 | 47 | – |
| CCOc1ccc(C2=NN(c3ccc(C4=NNC(=O)CC4C)cc3)C(=O)C3CC=CCC23)cc1OCC (stereo not drawn) | -6.6 | -8.1 | 42 | – |
| COc1ccc([C@]2(C#N)CC[C@@H](C(=O)O)CC2)cc1OC1CCCC1 [CILOMILAST] | < -5 | – | 33 | – |

Now from value to compound, other results behind:

| Log IC50 (Phosphodiesterase 3) | Log IC50 (Phosphodiesterase 4) | SMILES | inhibition in vivo at 30 µmol/kg (Mus musculus [1]) [%] | inhibition in vivo at 30 µmol/kg (Mus musculus [2]) [%] |
| --- | --- | --- | --- | --- |
| -6.3 | -7.8 | COc1ccc(C2=NN(c3ccc(C4=NNC(=O)CC4C)cc3)C(=O)C3CC=CCC23)cc1OC1CCCC1 (stereo not drawn) | 18 | – |
| < -5 | -7.9 | COc1ccc(C2=NN(c3ccccc3)C(=O)C3CC=CCC23)cc1OC (stereo not drawn) | – | 13 |
| -7.1 | -7 | COc1ccc(C2=NN(c3ccc(C4=NNC(=O)CC4C)cc3)C(=O)C3CC=CCC23)cc1Cl (stereo not drawn) | 35 | – |
| -5.4 | -8.1 | COc1ccc(C2=NN(c3ccc(-c4ccc(O)nn4)cc3)C(=O)C3CC=CCC23)cc1OC (stereo not drawn) | 8 | – |
| < -5 | -7.8 | COc1ccc(C2=NN(c3ccccc3)C(=O)C3CC=CCC23)cc1OC1CCCC1 (stereo not drawn) | – | – |
| -6.7 | -8.4 | COc1ccc(C2=NN(c3ccc(C4=NNC(=O)CC4C)cc3)C(=O)C3CC=CCC23)cc1OC (stereo not drawn) | 34 | – |
| < -5 | -7.1 | COc1ccc(C2=NN(c3ccccc3)C(=O)C3CC=CCC23)cc1Cl (stereo not drawn) | – | – |
| < -5 | -7.7 | CCOc1ccc(C2=NN(c3ccccc3)C(=O)C3CC=CCC23)cc1OCC (stereo not drawn) | – | – |

Reference: ChEMBL document CHEMBL1145041, “Synthesis and structure-activity relationships of cis-tetrahydrophthalazinone/pyridazinone hybrids: a novel series of potent dual PDE3/PDE4 inhibitory agents” (J Med Chem, 2003)
